Only some compounds are listed: those with a hit (about 2.7% of all), similar ones and a draw of the others.
NTR1 ag: NTR1 (human) agonism; NTR1-U2OS beta-arrestin-GFP spot imaging, agonist mode; 330,000 tested, 0.17% active; AID 493036; activation, % at 20 µM; P30989;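 active = activation at or above 40% of the spot to cytoplasm intensity ratio, with at least 20 cells analyzed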
Target sequence (P30989 whole entry, looked up): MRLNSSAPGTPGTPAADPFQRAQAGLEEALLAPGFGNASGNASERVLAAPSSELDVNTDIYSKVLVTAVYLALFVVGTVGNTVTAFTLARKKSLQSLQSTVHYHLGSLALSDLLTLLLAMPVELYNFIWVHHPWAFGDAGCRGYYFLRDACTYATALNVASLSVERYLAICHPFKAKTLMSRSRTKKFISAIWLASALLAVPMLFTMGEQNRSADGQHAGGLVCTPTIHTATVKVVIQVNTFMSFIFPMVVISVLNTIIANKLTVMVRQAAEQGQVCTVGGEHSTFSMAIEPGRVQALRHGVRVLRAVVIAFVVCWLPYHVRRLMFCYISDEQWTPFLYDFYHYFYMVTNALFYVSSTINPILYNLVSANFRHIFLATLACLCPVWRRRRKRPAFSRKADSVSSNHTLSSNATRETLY
MC4R antag cAMP: antagonists of human melanocortin 4 receptor (MC4R); P32245; MC4R-expressing cells, MTII-stimulated cAMP, LANCE TR-FRET; inhibition, % at 6.5 µM; 360,000 tested, 0.48% active; AID 540295;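 active = inhibition above its plate's cutoff, the mean of tested wells on that plate plus 3 SD, cut at about 29% in these data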
Target sequence (P32245 whole entry, looked up): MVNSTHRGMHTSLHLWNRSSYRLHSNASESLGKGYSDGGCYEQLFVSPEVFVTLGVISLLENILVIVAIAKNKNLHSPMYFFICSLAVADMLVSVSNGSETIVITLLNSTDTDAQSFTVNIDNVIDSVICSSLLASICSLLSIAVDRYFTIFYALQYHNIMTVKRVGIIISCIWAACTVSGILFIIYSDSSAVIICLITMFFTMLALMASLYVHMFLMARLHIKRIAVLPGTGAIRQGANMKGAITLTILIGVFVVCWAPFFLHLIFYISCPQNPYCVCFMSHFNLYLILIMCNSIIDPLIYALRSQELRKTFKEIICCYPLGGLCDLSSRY
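System: U2OS-MC4R stable cell line; Technique: Eu-cAMP/anti-cAMP TR-FRET, emission 671 nm; Repeats: single well per compound; Also added: Melanotan II; Dosing: one concentration, 6.5 µM nominal; Schedule: 30-min compound, 1-h challenge, 1-h detection, room temperature.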
MC4R barr agon: human MC4R agonism via beta-arrestin. P32245. U2OS MC4R beta-arrestin complementation, luminescence; percent of melanotan II response, DMSO zero. activation, % at 8.9 µM. 360,000 tested, 0.98% active;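 active = activation above a per-plate cutoff, the mean activation of sample wells on that plate plus 3 SD, cut at about 8% in these data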
HTR2A ag: agonists of mouse serotonin 5-HT2A receptor (HTR2A). P35363. CHO-K1 mHTR2A beta-arrestin complementation, luminescence; percent of 30 µM serotonin response. activation, % at 7.6 µM. 360,000 tested, 0.66% active;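 active = activation above a run cutoff, the mean activation of all tested compounds plus 3 SD, cut at about 14% in these data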
Lipid droplet: modulators of hepatic lipid droplet formation | AML12 mouse hepatocytes, oleate lipid droplets, BODIPY imaging | inhibition, % at 6.5 µM | 240,000 tested, 0.4% active | AID 1656;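 active = lipid droplet intensity inhibited by at least 50%, with more than 500 cells counted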
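Assay system: AML12 mouse liver cells | Compound: 6.5 µM single-point dosing | Schedule: Overnight exposure | Technique: Fluorescence imaging, 20x objective, two fields per well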
PREPL inhibitor: inhibits the human prolyl oligopeptidase-like enzyme; Q4J6C6; recombinant PREPL, fluorescence polarization activity-based probe; inhibition, % at 5.96 µM; 320,000 tested, 0.68% active; AID 2751; in the data active = inhibition above about 43%
MC4R barr ag: human MC4R beta-arrestin agonism confirmation | AID 602192 | 2,400 tested, 31% active | U2OS MC4R beta-arrestin recruitment, luminescence; scaled DMSO 0%, Melanotan II 100% | shares compounds with MC4R barr agon | activation, % at 8.9 µM;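 active = mean activation across replicates above the hit cutoff set in the earlier primary screen, cut at about 8% in these data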
MOR-DOR barr ag: OPRM1-OPRD1 heterodimer agonism counter-screen; U2OS PathHunter beta-arrestin, beta-gal luminescence; percent of deltorphin B response, DMSO zero; shares compounds with MC4R barr agon; 2,400 tested, 5.8% active; activation, % at 9.2 µM;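 active = mean activation across replicates exceeds the hit threshold derived in the earlier primary screen, cut at about 18% in these data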
Of the large screens only hits and unclear results are named; the others gave an inactive call (follow-up assays come after a bar, where shown).

CCOC(=O)c1[nH]c(COC(=O)CCOc2ccccc2OC)c(C(=O)OCC)c1C	MC4R barr agon 16.4 (no result: Lipid droplet) | MC4R barr ag inactive | MOR-DOR barr ag inactive
COc1ccc(OC)c(NC(=S)N2CCN(Cc3ccccc3)CC2)c1	none
O=C(/C=C/c1cc([N+](=O)[O-])ccc1OC(F)F)Nc1cccc(OC(F)F)c1	MC4R barr agon 20.2 | MC4R barr ag inactive | MOR-DOR barr ag inactive
CC(=O)c1nn(-c2cccc(Br)c2)cc1C(=O)c1ccc(Cl)cc1	MC4R barr agon 32.2 | MC4R barr ag 12.5 | MOR-DOR barr ag inactive
CCOc1cc(N2CCOCC2)c(OCC)cc1NC(=O)c1cc(-c2ccco2)nc2ccccc12	MC4R barr agon 14 (no result: Lipid droplet) | MC4R barr ag 9.2 | MOR-DOR barr ag inactive
COc1cccc(-c2cnc3c(NC(C)=O)cc(-c4ccccc4OC)cn23)c1	MC4R barr agon 22.0 (no result: NTR1 ag, Lipid droplet, PREPL inhibitor) | MC4R barr ag 14.6 | MOR-DOR barr ag inactive
COc1ccccc1-c1cc(NC(C)=O)c2ncc(-c3ccccc3)n2c1	MC4R barr agon 16.3 (no result: NTR1 ag, Lipid droplet, PREPL inhibitor) | MC4R barr ag 18.1 | MOR-DOR barr ag inactive
O=C(Nc1cccc(NC(=S)NC(=O)c2cccs2)c1)c1ccccc1	MC4R barr agon 12 | MC4R barr ag 19 | MOR-DOR barr ag inactive
O=C(COC(=O)c1ccc2[nH]c3c(c2c1)CCCC3)Nc1ccc(Cl)cc1Cl	MC4R barr agon 18.4 | MC4R barr ag 10.2 | MOR-DOR barr ag inactive
O=Nc1c2cc3ccccc3[nH]c-2c2ccccc12	MC4R barr agon 10 (no result: NTR1 ag, Lipid droplet, PREPL inhibitor) | MC4R barr ag inactive | MOR-DOR barr ag inactive
O=C(CN1CCOCC1)c1c[nH]c2ccccc12	none (no result: Lipid droplet)
CC(=O)N1CCc2cc(Br)cc(S(=O)(=O)CCC(=O)N3CCN(c4ccccn4)CC3)c21	none
Cc1c(NC(=O)COC(=O)c2cc(-c3ccc(-c4ccccc4)cc3)nc3ccccc23)c(=O)n(-c2ccccc2)n1C	MC4R barr agon 17.7 (no result: NTR1 ag) | MC4R barr ag inactive | MOR-DOR barr ag inactive
N#Cc1c(-c2ccco2)cc(C2CC2)nc1SCC(=O)c1ccccc1	MC4R barr agon 18 (no result: Lipid droplet) | MC4R barr ag inactive | MOR-DOR barr ag inactive
CC(=O)c1nn(-c2ccccc2)cc1C(=O)c1cccc(Br)c1	MC4R barr agon 9.8 | MC4R barr ag 11.8 | MOR-DOR barr ag inactive
Fc1cccc(Cl)c1/C=N/Nc1c(Cl)cncc1Cl	MC4R barr agon 10 | MC4R barr ag inactive | MOR-DOR barr ag inactive
O=C(O)/C=C/C(=O)c1c(-c2ccccc2)[nH]c2ccccc12	none
CCCCN1C(=O)C(=O)NC[C@H]1Cc1cccc2ccccc12	none (no result: NTR1 ag, MC4R antag cAMP, MC4R barr agon, Lipid droplet, PREPL inhibitor)
Cc1cc(C)nc(SCCn2c(N3CCOCC3)nc3c2c(=O)[nH]c(=O)n3C)n1	none
Cc1ccc2[nH]c(=O)c3cc(C(=O)N(CCCOC(C)C)Cc4ccco4)sc3c2c1	MC4R barr agon 35.3 (no result: Lipid droplet) | MC4R barr ag 33.8 | MOR-DOR barr ag inactive
CC(=O)Nc1ccc(S(=O)(=O)NCCc2c[nH]c3ccc(C)cc23)cc1	none (no result: Lipid droplet, PREPL inhibitor)
Cc1ccc2c(COC(=O)c3ccccc3Cl)cc(=O)oc2c1	none
Cc1ccc(CNC(=O)c2ccc(N3CCC4(CC3)CC(c3ccccc3)=NO4)c(NC(=O)c3ccco3)c2)cc1	none
O=C(Nc1nncs1)c1cccnc1Cl	none
COc1ccc(C=O)cc1COc1ccc(C)cc1[N+](=O)[O-]	none (no result: Lipid droplet)
COc1ccc(NC(=O)CSc2ccc(-c3cccs3)nn2)c(OC)c1	MC4R barr agon 14 | MC4R barr ag inactive | MOR-DOR barr ag inactive
C#CCOCCOCCOCCNc1nc(N2CCOCC2)nc(N2CCN(C(=O)CCCCCCCCCCNC(=O)[C@H]([C@@H](C)CC)n3cc(CCCCN=C(N)N)nn3)CC2)n1	none (no result: Lipid droplet)
S=c1[nH]nc(-c2cccs2)n1/N=C/c1cn(-c2ccccc2)nc1-c1cccs1	MC4R barr agon 10.4 | MC4R barr ag inactive | MOR-DOR barr ag inactive
O=C(CCl)NC(Cc1ccccc1)C(=O)OCC(=O)c1ccc(-c2ccccc2)cc1 (stereo unspecified)	MC4R barr agon 14 (no result: NTR1 ag, Lipid droplet, PREPL inhibitor) | MC4R barr ag inactive | MOR-DOR barr ag inactive
CCCCn1c(N)c(Sc2ccccc2)c(=O)[nH]c1=O	none
Cc1cc(N2CCCC2=O)cc(C)c1S(=O)(=O)Nc1c(C)nn(C)c1C	none
COc1ccc(F)cc1-c1cc(NC(C)=O)c2ncc(-c3cc(OC)c(OC)c(OC)c3)n2c1	MC4R barr agon 11 (no result: NTR1 ag, Lipid droplet, PREPL inhibitor) | MC4R barr ag 9.7 | MOR-DOR barr ag inactive
O=C(c1ccc(COc2ccc3ccccc3c2)o1)N1N=C(C(F)F)CC1(O)C(F)F (stereo unspecified)	MC4R barr agon 30 | MC4R barr ag 16 | MOR-DOR barr ag inactive
CC(C)(CNC(=O)c1cc2c(s1)CCCC2)N1CCOCC1	none (no result: Lipid droplet)
CCCCOc1ccc(C(=O)N/C(=C\c2cccc([N+](=O)[O-])c2)C(=O)OC(C)C)cc1	none (no result: Lipid droplet)
O=C(N/N=C\c1ccccc1F)c1ccc(-c2ccccc2)cc1	MC4R barr agon 16 (no result: PREPL inhibitor) | MC4R barr ag inactive | MOR-DOR barr ag inactive
Cc1ccc(S(=O)(=O)C[C@@H]2OC[C@H](Cc3ccccc3)N2S(=O)(=O)c2ccc(C)cc2)cc1	none (no result: NTR1 ag, MC4R antag cAMP, MC4R barr agon, Lipid droplet, PREPL inhibitor)
Cc1ccccc1OCC(=O)N/N=C/c1cn(Cc2ccccc2)c2ccccc12	MC4R barr agon 33 | MC4R barr ag 12 | MOR-DOR barr ag inactive
Cc1ccc(NC(=O)COc2coc(CN3CCc4ccccc43)cc2=O)cc1Cl	MC4R barr agon 12 (no result: Lipid droplet) | MC4R barr ag inactive | MOR-DOR barr ag 25
COc1cc(/C=N/NC(=O)c2cccnc2)ccc1OS(=O)(=O)c1ccc(F)cc1	none
CCOC(=O)c1cc(S(=O)(=O)NC2CCC(C)CC2)cn1C (stereo unspecified)	none
Cc1ccc(NC(=O)Nc2nc3ccccc3s2)cc1NC(=O)Nc1nc2ccccc2s1	MC4R barr agon 10 | MC4R barr ag 10 | MOR-DOR barr ag inactive
C/C(CC(=O)Nc1ccc(N(C)C)cc1)=N\NC(=O)c1ccc(Cl)cc1	none
S=c1[nH]nc(COc2ccc(Cl)cc2)n1C1CCCCC1	MC4R barr agon 11 | MC4R barr ag inactive | MOR-DOR barr ag inactive
CCOC(=O)C1C(C(=O)NN)C1C(=O)Nc1ccccc1 (stereo unspecified)	none
O=C(NC(c1ccc(Cl)cc1)c1cccnc1)C1CCN(CCOc2ccc(Cl)cc2Cl)CC1 (stereo unspecified)	MC4R barr agon 18 (no result: NTR1 ag, Lipid droplet, PREPL inhibitor) | MC4R barr ag 30 | MOR-DOR barr ag inactive
O=C(OCC(=O)c1c[nH]c2ccccc12)c1cc2ccccc2cc1O	MC4R barr agon 12.5 | MC4R barr ag inactive | MOR-DOR barr ag inactive
CCc1ccccc1NC(=O)Nc1ccc(F)cc1F	none

Bioassay records (PubChem)
